Measured values from different studies.
Compare with care: the assays were run in different laboratories. pIC50: −log10 of the molar value.
Cell line: HepG2
Read-out: cell growth or viability

With `CC1=C(O)C(=O)C=C2C1=CC=C1[C@@]2(C)CC[C@@]2(C)[C@@H]3C[C@](C)(C(=O)OCCCCCCO)CC[C@]3(C)CC[C@]12C` the pIC50 was 4.97 (MTT; 48 h).
The pIC50 of `COc1cc(-c2nc(OCc3cn(CC(=O)Nc4ccc(C)cc4)nn3)c3ccccc3n2)cc(OC)c1OC` is reported as 4.87 (MTT; 72 h).
For `Oc1ncnc2cc(Nc3nc(-c4ccc(F)cc4)cs3)ccc12`, the pIC50 was 5.10 (MTT).
`CC1(C)[C@@H](O)CC[C@]2(C)[C@H]3C(=O)C=C4[C@@H]5C[C@@](C)(C(=O)O)CC[C@]5(C)CC[C@@]4(C)[C@]3(C)CC[C@@H]12` gave a pIC50 of under 4.00 (MTT; 48 h).
For `COc1cccc2c1C(=O)c1c(O)c3c(c(O)c1C2=O)C[C@@](O)(C(=O)CO)C[C@@H]3O[C@H]1C[C@H](N)[C@H](O)[C@H](C)O1`, the pIC50 was 6.43 (SRB).
The pIC50 of `Cc1cccc(NC(=O)NNC(=O)c2ccc(Nc3nccc(-c4ccccn4)n3)cc2)c1` is reported as 4.63 (MTT).
With `COC(=O)CN=c1scc(-c2ccccc2)n1-c1ccccc1[N+](=O)[O-]` the pIC50 was 4.81 (MTT).
With `CCN(CC)C/C=N/NC(=O)Nc1cc2c(Nc3ccc(F)c(Cl)c3)ncnc2cc1O[C@H]1CCOC1` the pIC50 was 5.62 (MTT; 72 h).
`CC(C)(C)NC(=O)NNC(=O)c1ccc(Nc2nccc(-c3ccc(Cl)cc3)n2)cc1` has a pIC50 of 5.35 (MTT).
`COC(=O)CN=c1scc(-c2ccccc2)n1-c1ccccc1C` has a pIC50 of 4.10 (MTT; 72 h).
`C#Cc1cccc(Nc2ncnc3cc(OCCOC)c(OCCOC)cc23)c1` has a pIC50 of 5.17 (MTT).
`Oc1ccc(Br)cc1-c1nc2ccccc2[nH]1` has a pIC50 of 5.05 (MTT; 48 h).
`COc1ccc(-c2csc(Nc3ccc4c(O)ncnc4c3)n2)cc1` has a pIC50 of 4.76 (MTT).
`COc1ccc(-c2nc3ccc(C)cc3[nH]2)cc1O` gave a pIC50 of 4.22 (MTT; 48 h).
With `Nc1ncnc2c1ncn2[C@@H]1O[C@H](CO)[C@@H](O)[C@H]1O` the pIC50 was 4.26 (WST-1; 48 h).
With `O=C(NNC(=O)c1ccc(Nc2nccc(-c3ccccn3)n2)cc1)NC1CCCC1` the pIC50 was under 4.40 (MTT).
With `Clc1ccc(-c2nc3ccccc3[nH]2)c(Cl)c1` the pIC50 was 4.43 (MTT; 48 h).
The pIC50 of `CC1=C(O)C(=O)C=C2C1=CC=C1[C@@]2(C)CC[C@@]2(C)[C@@H]3C[C@](C)(C(=O)OCCCn4ccc5ccccc54)CC[C@]3(C)CC[C@]12C` is reported as under 4.00 (MTT; 48 h).
`CCN(CC)CCn1cccc1/C=N/NC(=O)Nc1cc2c(Nc3ccc(F)c(Cl)c3)ncnc2cc1OC` has a pIC50 of 5.79 (MTT; 72 h).
`c1ccc(-c2ccccn2)nc1` gave a pIC50 of under 4.30 (MTT; 48 h).
For `CCNC(=O)NNC(=O)c1ccc(Nc2nccc(-c3ccc(Cl)cc3)n2)cc1`, the pIC50 was 4.69 (MTT; 24 h).
`Cc1cc(=O)oc2ccc(-c3cc(-c4ccc(Br)cc4)nc(N)n3)c(O)c12` has an IC50 of over 128 µg/mL (MTT; 72 h).
`Nc1nc(-c2ccc(NC(=O)Nc3cc(Br)cc(Br)c3)cc2)c[nH]1` has a pIC50 of 4.32 (XTT; 24 h).
`O=c1c(O)c(-c2ccc(O)c(O)c2)oc2cc(O)cc(O)c12` gave a pIC50 of 5.00 (WST-1; 48 h).
`Oc1ncnc2cc(Nc3nc(-c4ccccc4)cs3)ccc12` has a pIC50 of 4.93 (MTT).
`Cc1cc(C)n(-c2nc(Nc3ccc(Br)cc3)nc(N3CCOCC3)n2)n1` has a pIC50 of 5.52 (MTT; 72 h).
The IC50 of `COc1cccc2c1C(=O)c1c(O)c3c(c(O)c1C2=O)C[C@@](O)(C(=O)CO)C[C@@H]3O[C@H]1C[C@H](N)[C@H](O)[C@H](C)O1` is reported as 0.12 µg/mL (MTT; 48 h).
`O=C(N/N=C/CN1CCOCC1)Nc1cc2c(Nc3ccc(F)c(Cl)c3)ncnc2cc1O[C@H]1CCOC1` gave a pIC50 of 5.49 (MTT; 72 h).
The pIC50 of `Oc1c(I)cc(Cl)c2cccnc12` is reported as 4.23 (MTT; 48 h).
With `c1ccc2[nH]c(-c3ccncc3)nc2c1` the pIC50 was 4.06 (MTT; 48 h).
With `Cc1ccc(-c2cc(-c3ccc4oc(=O)cc(C)c4c3O)nc(N)n2)cc1` the IC50 was over 128 µg/mL (MTT; 72 h).
`COc1cc2ncnc(Nc3ccc(F)c(Cl)c3)c2cc1NC(=O)N/N=C/CN1CCCC1` has a pIC50 of 5.61 (MTT; 72 h).
The pIC50 of `Cc1ccc2nc(-c3ccncc3)[nH]c2c1` is reported as 4.28 (MTT; 48 h).
For `COc1cc(/C=C/C(=O)c2ccc(NC(=O)c3ccccc3CN3C(=O)c4ccccc4C3=O)cc2)cc(OC)c1OC`, the pIC50 was 5.79 (MTT; 72 h).
With `Cc1ccc2nc(-c3cc(Br)ccc3O)[nH]c2c1` the pIC50 was 5.05 (MTT; 48 h).
For `C[C@H]1[C@@H](O)O[C@@H]2O[C@@]3(C)CC[C@H]4[C@H](C)CC[C@@H]1[C@@]24OO3`, the pIC50 was under 4.30 (CCK-8; 48 h).
With `CC1=C(O)C(=O)C=C2C1=CC=C1[C@@]2(C)CC[C@@]2(C)[C@@H]3C[C@](C)(C(=O)OCCCO)CC[C@]3(C)CC[C@]12C` the pIC50 was 6.12 (MTT; 48 h).
The pIC50 of `O=C(/C=C/c1ccc(O)c(O)c1)O[C@@H]1C[C@](O)(C(=O)O)C[C@@H](O)[C@H]1O` is reported as 4.61 (WST-1; 48 h).
`Cc1ccc2nc(-c3ccc(Cl)cc3Cl)[nH]c2c1` has a pIC50 of 4.51 (MTT; 48 h).
`O=c1[nH]cc(F)c(=O)[nH]1` has a pIC50 of 4.48 (MTT; 48 h).
The pIC50 of `Clc1ccnc2c1ccc1c(Cl)ccnc12` is reported as under 4.30 (MTT; 48 h).
For `CN1CCN(CCCn2cccc2/C=N/NC(=O)Nc2cc3c(Nc4ccc(F)c(Cl)c4)ncnc3cc2O[C@H]2CCOC2)CC1`, the pIC50 was 6.17 (MTT; 72 h).
`CC(=O)O[C@@]12CO[C@@H]1C[C@H](O)[C@@]1(C)C(=O)[C@H](O)C3=C(C)[C@@H](OC(=O)[C@H](O)[C@@H](NC(=O)OC(C)(C)C)c4ccccc4)C[C@@](O)([C@@H](OC(=O)c4ccccc4)[C@H]21)C3(C)C` has a pIC50 of 6.96 (CCK-8; 72 h).
`COc1cc2ncnc(Nc3ccc(F)c(Cl)c3)c2cc1NC(=O)N/N=C/c1cccn1CCCN1CCCC1` has a pIC50 of 7.22 (MTT; 72 h).
`Cc1cc(=O)oc2ccc(-c3cc(-c4cccc(Cl)c4)nc(N)n3)c(O)c12` has an IC50 of over 128 µg/mL (MTT; 72 h).
The pIC50 of `COc1cc2ncnc(Nc3ccc(F)c(Cl)c3)c2cc1NC(=O)N/N=C/c1cccn1CCN1CCCC1` is reported as 6.80 (MTT; 72 h).
The pIC50 of `Cc1ccc2nc(-c3ccc(N(C)C)cc3)[nH]c2c1` is reported as 4.46 (MTT; 48 h).
For `COc1cc2ncnc(Nc3ccc(F)c(Cl)c3)c2cc1NC(=O)N/N=C/c1cccn1CCCN1CCN(C)CC1`, the pIC50 was 7.10 (MTT; 72 h).
`COCCCOC(=O)[C@]1(C)CC[C@]2(C)CC[C@]3(C)C4=CC=C5C(=CC(=O)C(O)=C5C)[C@]4(C)CC[C@@]3(C)[C@@H]2C1` gave a pIC50 of 6.03 (MTT; 48 h).
